# Laboratory results from ChEMBL document CHEMBL3102784, “Salicylanilide diethyl phosphates: synthesis, antimicrobial activity and cytotoxicity” (Bioorg Med Chem, 2014).
# The source made the active and inactive calls. The rule behind the calls is not given here.
# What was measured:
# Mycobacterium avium [1] = assay: Antimycobacterial activity against isoniazid, rifampicin, ethambutol and ofloxacin-resistant Mycobacterium avium My 330/88 after 21 days; type: functional; conditions: My 330/88, 504 h
# Procedure, shortened: (§1)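 Micromethod MIC in Šula's semisynthetic medium at 37 °C. Compounds added in DMSO at 1000 down to 0.032 µmol/L. Isoniazid standard in sterile water at 0.5–250 µmol/L. Inocula: H37Rv 10^3, M. avium 10^5, M. kansasii 10^4. Read at 14 and 21 d, plus 7 d for M. kansasii.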
# Mycobacterium avium [2] = assay: Antimycobacterial activity against isoniazid, rifampicin, ethambutol and ofloxacin-resistant Mycobacterium avium My 330/88 after 14 days; type: functional; conditions: My 330/88, 336 h; procedure, shortened: as §1
# [3] = test system: Mycobacterium tuberculosis; assay: Antimycobacterial activity against Mycobacterium tuberculosis H37Rv My 331/88 after 21 days; type: functional; conditions: H37Rv My 331/88, 504 h; procedure, shortened: as §1
# [4] = test system: Mycobacterium tuberculosis; assay: Antimycobacterial activity against Mycobacterium tuberculosis H37Rv My 331/88 after 14 days; type: functional; conditions: H37Rv My 331/88, 336 h; procedure, shortened: as §1
# [5] = test system: Trichophyton mentagrophytes; assay: Antifungal activity against Trichophyton mentagrophytes 445 after 120 hrs by broth microdilution method; type: functional; conditions: Trichophyton mentagrophytes, 445, 120 h
# Procedure, shortened: (§2)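 Filamentous dermatophyte tested by broth microdilution in RPMI 1640 with glutamine, fluconazole as reference. Value expressed as IC50 relative to growth control. Read at 72 and 120 h.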
# [6] = test system: Trichophyton mentagrophytes; assay: Antifungal activity against Trichophyton mentagrophytes 445 after 72 hrs by broth microdilution method; type: functional; conditions: Trichophyton mentagrophytes, 445, 72 h; procedure, shortened: as §2
# Lichtheimia corymbifera [7] = assay: Antifungal activity against Absidia corymbifera 272 after 48 hrs by broth microdilution method; type: functional; conditions: Lichtheimia corymbifera, 272, 48 h
# Procedure, shortened: (§3)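 Broth microdilution in RPMI 1640 with glutamine, fluconazole as reference. For yeasts, MIC is ≥80% growth reduction (IC80) versus control. For filamentous fungi, the value is expressed as IC50. Readings at 24 and 48 h.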
# Lichtheimia corymbifera [8] = assay: Antifungal activity against Absidia corymbifera 272 after 24 hrs by broth microdilution method; type: functional; conditions: Lichtheimia corymbifera, 272, 24 h; procedure, shortened: as §3
# Aspergillus fumigatus [9] = assay: Antifungal activity against Aspergillus fumigatus 231 after 48 hrs by broth microdilution method; type: functional; conditions: Aspergillus fumigatus, 231, 48 h; procedure, shortened: as §3
# Aspergillus fumigatus [10] = assay: Antifungal activity against Aspergillus fumigatus 231 after 24 hrs by broth microdilution method; type: functional; conditions: Aspergillus fumigatus, 231, 24 h; procedure, shortened: as §3
# Trichosporon asahii [11] = assay: Antifungal activity against Trichosporon asahii 1188 after 48 hrs by broth microdilution method; type: functional; conditions: Trichosporon asahii, 1188, 48 h; procedure, shortened: as §3
# Trichosporon asahii [12] = assay: Antifungal activity against Trichosporon asahii 1188 after 24 hrs by broth microdilution method; type: functional; conditions: Trichosporon asahii, 1188, 24 h; procedure, shortened: as §3
# Pichia kudriavzevii [13] = assay: Antifungal activity against Candida krusei E28 after 48 hrs by broth microdilution method; type: functional; conditions: E28, 48 h; procedure, shortened: as §3
# Pichia kudriavzevii [14] = assay: Antifungal activity against Candida krusei E28 after 24 hrs by broth microdilution method; type: functional; conditions: E28, 24 h; procedure, shortened: as §3
# Candida albicans [15] = assay: Antifungal activity against Candida albicans ATCC 44859 after 48 hrs by broth microdilution method; type: functional; conditions: ATCC 44859, 48 h; procedure, shortened: as §3
# Candida albicans [16] = assay: Antifungal activity against Candida albicans ATCC 44859 after 24 hrs by broth microdilution method; type: functional; conditions: ATCC 44859, 24 h; procedure, shortened: as §3
# Nakaseomyces glabratus = assay: Antifungal activity against Candida glabrata 20/I at 500 micromol/L after 24 to 48 hrs by broth microdilution method; type: functional, organism-based; procedure, shortened: as §3
# Candida tropicalis = assay: Antifungal activity against Candida tropicalis 156 at 500 micromol/L after 24 to 48 hrs by broth microdilution method; type: functional, organism-based; procedure, shortened: as §3
# Pseudomonas aeruginosa = assay: Antibacterial activity against Pseudomonas aeruginosa CCM 1961 at 500 micromol/L after 24 to 48 hrs by broth microdilution method; type: functional, organism-based
# Procedure, shortened: (§4)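 Broth microdilution in Mueller–Hinton broth, compounds dissolved in DMSO, tested over a dilution series from 500 downward. MIC taken as ≥95% growth reduction (IC95) versus drug-free control. Benzylpenicillin comparator. Readings at 24 and 48 h.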
# Klebsiella pneumoniae [17] = assay: Antibacterial activity against ESBL-positive Klebsiella pneumoniae J 14368/08 at 500 micromol/L after 24 to 48 hrs by broth microdilution method; type: functional, organism-based; procedure, shortened: as §4
# Klebsiella pneumoniae [18] = assay: Antibacterial activity against Klebsiella pneumoniae D 11750/08 at 500 micromol/L after 24 to 48 hrs by broth microdilution method; type: functional, organism-based; procedure, shortened: as §4
# Escherichia coli = assay: Antibacterial activity against Escherichia coli CCM 4517 at 500 micromol/L after 24 to 48 hrs by broth microdilution method; type: functional, organism-based; procedure, shortened: as §4
# Enterococcus sp. = assay: Antibacterial activity against Enterococcus sp. J 14365/08 at 500 micromol/L after 24 to 48 hrs by broth microdilution method; type: functional, organism-based; procedure, shortened: as §4
# [19] = test system: Staphylococcus epidermidis; assay: Antibacterial activity against Staphylococcus epidermidis H 6966/08 after 48 hrs by broth microdilution method; type: functional; conditions: H 6966/08, 48 h; procedure, shortened: as §4
# [20] = test system: Staphylococcus epidermidis; assay: Antibacterial activity against Staphylococcus epidermidis H 6966/08 after 24 hrs by broth microdilution method; type: functional; conditions: H 6966/08, 24 h; procedure, shortened: as §4
# Staphylococcus aureus [21] = assay: Antibacterial activity against methicillin-resistant Staphylococcus aureus H 5996/08 after 48 hrs by broth microdilution method; type: functional; conditions: H 5996/08, 48 h; procedure, shortened: as §4
# Staphylococcus aureus [22] = assay: Antibacterial activity against methicillin-resistant Staphylococcus aureus H 5996/08 after 24 hrs by broth microdilution method; type: functional; conditions: H 5996/08, 24 h; procedure, shortened: as §4
# Staphylococcus aureus [23] = assay: Antibacterial activity against Staphylococcus aureus CCM 4516/08 after 48 hrs by broth microdilution method; type: functional; conditions: CCM 4516/08, 48 h; procedure, shortened: as §4
# Staphylococcus aureus [24] = assay: Antibacterial activity against Staphylococcus aureus CCM 4516/08 after 24 hrs by broth microdilution method; type: functional; conditions: CCM 4516/08, 24 h; procedure, shortened: as §4
# Mycobacterium kansasii [25] = assay: Antimycobacterial activity against Mycobacterium kansasii 6509/96 after 21 days; type: functional; conditions: 6509/96, 504 h; procedure, shortened: as §1
# Mycobacterium kansasii [26] = assay: Antimycobacterial activity against Mycobacterium kansasii 6509/96 after 14 days; type: functional; conditions: 6509/96, 336 h; procedure, shortened: as §1
# Mycobacterium kansasii [27] = assay: Antimycobacterial activity against Mycobacterium kansasii 6509/96 after 7 days; type: functional; conditions: 6509/96, 168 h; procedure, shortened: as §1
# Mycobacterium kansasii [28] = assay: Antimycobacterial activity against Mycobacterium kansasii My 235/80 after 21 days; type: functional; conditions: My 235/80, 504 h; procedure, shortened: as §1
# Mycobacterium kansasii [29] = assay: Antimycobacterial activity against Mycobacterium kansasii My 235/80 after 14 days; type: functional; conditions: My 235/80, 336 h; procedure, shortened: as §1
# HepG2 = assay: Cytotoxicity against human HepG2 cells after 24 hrs by CellTiter assay; type: cell-based; conditions: HepG2, 24 h
# Procedure, shortened: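 HepG2 cells (passage 27–33) in MEM with 10% FBS, L-glutamine and NEAA, seeded at 1×10^4 per well. Treated next day with compounds at 0.1–100 µM (or 0.1–25 µmol/L), triplicates, <1% DMSO, for 24 h at 37 °C, 5% CO2. MTS reagent added for 2 h, absorbance read at 490 nm. IC50 taken against untreated (100%) and 10% DMSO (0%) controls.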
# Mycobacterium kansasii [30] = assay: Antimycobacterial activity against Mycobacterium kansasii My 235/80 after 7 days; type: functional; conditions: My 235/80, 168 h; procedure, shortened: as §1
structure (smiles),measurement,setting,value
CCOP(=O)(OCC)Oc1cc(Cl)ccc1C(=O)Nc1cccc(Cl)c1,MIC,Mycobacterium avium [1],16 µM
same,MIC,Mycobacterium avium [2],16 µM
same,MIC,[3],8 µM
same,MIC,[4],4 µM
same,MIC50,[5],> 500 µM
same,MIC50,[6],> 500 µM
same,MIC50,Lichtheimia corymbifera [7],> 500 µM
same,MIC50,Lichtheimia corymbifera [8],> 500 µM
same,MIC50,Aspergillus fumigatus [9],> 500 µM
same,MIC50,Aspergillus fumigatus [10],> 500 µM
same,MIC80,Trichosporon asahii [11],> 500 µM
same,MIC80,Trichosporon asahii [12],> 500 µM
same,MIC80,Pichia kudriavzevii [13],> 500 µM
same,MIC80,Pichia kudriavzevii [14],> 500 µM
same,MIC80,Candida albicans [15],> 500 µM
same,MIC80,Candida albicans [16],> 500 µM
same,Activity,Nakaseomyces glabratus,inactive
same,Activity,Candida tropicalis,inactive
same,Activity,Pseudomonas aeruginosa,inactive
same,Activity,Klebsiella pneumoniae [17],inactive
same,Activity,Klebsiella pneumoniae [18],inactive
same,Activity,Escherichia coli,inactive
same,Activity,Enterococcus sp.,inactive
same,MIC95,[19],500 µM
same,MIC95,[20],250 µM
same,MIC95,Staphylococcus aureus [21],500 µM
same,MIC95,Staphylococcus aureus [22],500 µM
same,MIC95,Staphylococcus aureus [23],500 µM
same,MIC95,Staphylococcus aureus [24],500 µM
same,MIC,Mycobacterium kansasii [25],8 µM
same,MIC,Mycobacterium kansasii [26],8 µM
same,MIC,Mycobacterium kansasii [27],8 µM
same,MIC,Mycobacterium kansasii [28],8 µM
same,MIC,Mycobacterium kansasii [29],8 µM
same,IC50,HepG2,9.57 µM
same,MIC,Mycobacterium kansasii [30],4 µM
